Measurements as given in ChEMBL document CHEMBL4118027, “Preussilides A-F, Bicyclic Polyketides from the Endophytic Fungus Preussia similis with Antiproliferative Activity” (J Nat Prod, 2017).
Calls of active or inactive are those of the source. The rule behind the calls is not given here.

What was measured:
[1] = system: Micrococcus luteus; assay: Antibacterial activity against Micrococcus luteus DSM 1790 by serial dilution method; type: functional, organism-based
[2] = system: U2OS; assay: Ratio of compound effect for induction of multipolar and duplicated spindle formation to compound effect for cytotoxicity for human U2OS cells; type: functional
Outline: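 Spindle arm: U2OS in DMEM (4.5 g/L glucose, 10% FBS) at 37 °C, 7% CO2, on fibronectin-coated coverslips, adhered 16 h. Treated 24 h at 0.25–10 μg/mL (diluted from 1 mg/mL DMSO stock) with a DMSO control, PFA-fixed, and anti-α-tubulin immunostained to score mitotic spindles. Cytotoxicity arm: 5-day MTT. Ratio compares spindle-inducing concentration with cytotoxic concentration.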

[3] = system: U2OS; assay: Induction of apoptosis in human U2OS cells assessed as caspase-3/7 cleavage at 5 ug/ml after 18 hrs by caspase-3/7 green reagent based flow cytometry (reference value: 8.04%)
[4] = system: L929; assay: Cytotoxicity against mouse L929 cells assessed as reduction in cell viability after 5 days by MTT assay; type: functional, cell-based; details: L929, 120 h
Outline: (§1)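 MTT viability assay run over 5 days on a panel of eight lines (L929, KB3.1, A431, A549, SKOV-3, PC-3, MCF-7, U2OS). IC50 values were derived.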

[5] = system: MCF7; assay: Cytotoxicity against human MCF7 cells assessed as reduction in cell viability after 5 days by MTT assay; type: functional, cell-based; details: MCF7, 120 h; outline: as §1
[6] = system: Escherichia coli; assay: Antibacterial activity against Escherichia coli DSM 498 by serial dilution method; type: functional, organism-based
[7] = system: Caenorhabditis elegans; assay: Nematicidal activity against Caenorhabditis elegans up to 100 ug/ml; type: functional, organism-based
[8] = system: U2OS; assay: Induction of morphological changes in human U2OS cells assessed as multipolar and duplicated spindle formation at 0.25 to 5 ug/ml after 24 hrs by DAPI staining based immunofluorescence microscopic method; type: functional, cell-based
Outline: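 U2OS in DMEM (4.5 g/L glucose, 10% FBS), 37 °C, 7% CO2, seeded 3 × 10^4/well on fibronectin-coated coverslips and adhered 16 h. Treated 24 h at 0.25, 0.5, 2.5, 5 or 10 μg/mL (diluted from 1 mg/mL DMSO stock), DMSO control. Fixed in 4% PFA/PBS 20 min; anti-α-tubulin (DM1A), phalloidin-Alexa 488 and DNA stain; immunofluorescence imaging.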

[9] = system: Mucor hiemalis; assay: Antifungal activity against Mucor hiemalis DSM 2656 by serial dilution method; type: functional, organism-based
[10] = system: Pseudomonas aeruginosa; assay: Antibacterial activity against Pseudomonas aeruginosa PA14 by serial dilution method; type: functional, organism-based
[11] = system: U2OS; assay: Cell cycle arrest in human U2OS cells assessed as accumulation at S phase at 5 ug/ml after 18 hrs by propidium iodide staining based flow cytometry (reference value: 19%); type: functional
Outline: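 U2OS were seeded at 7 × 10^5/well in six-well plates and exposed to 5 or 10 μg/mL for 18 h after spreading, with untreated and DMSO mock controls. Cells were trypsinized, fixed in 2% PFA/PBS, then in ice-cold methanol 30 min. Staining: anti-tubulin/anti-lamin antibodies plus RNase A and propidium iodide. Flow cytometry assigned G1, S, G2-M and sub-G1 by DNA content.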

## CC(=O)CC1=C(C)C=C2C[C@@H](C)C(=O)[C@@H](C)[C@@H]2[C@H]1/C=C(C)/C=C(C)/C=C/C(=O)O
[1]
  Activity: inactive
[2]
  Ratio: 10 - 20
[3]
  Activity: 3.45%
[4]
  IC50: 9.1 µM
[5]
  IC50: 7.3 µM
[6]
  Activity: inactive
[7]
  Activity: inactive
[8]
  Activity: Active
[9]
  Activity: inactive
[10]
  Activity: inactive
[11]
  Activity: 17.4%
